Measured values reported in ChEMBL document CHEMBL4219161, “New phenylaniline derivatives as modulators of amyloid protein precursor metabolism” (Bioorg Med Chem, 2018).

Target: T1, Amyloid-beta precursor protein (Homo sapiens, UniProt P05067)
Assay: Modulation of human wild-type APP695 expressed in SH-SY5Y cells assessed as increase in CTFalpha level at 10 uM measured after 24 hrs by Western blot analysis relative to amodiaquine
Format: cell-based
Outline: (§1)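 Stable human APP695 SY5Y clone (SY5Y-APPwt) was treated with compound for 24 h and lysed in Laemmli buffer with protease inhibitors. 20 µg protein/lane was separated on 16% Tris-Tricine gel and transferred to PVDF. Blots were probed with rabbit antiserum against the APP C-terminal 17 residues (1:4000, overnight at 4 °C) and read by chemiluminescence with densitometric area-under-curve. H3 was used as reprobe.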

T1 sequence (P05067 whole entry): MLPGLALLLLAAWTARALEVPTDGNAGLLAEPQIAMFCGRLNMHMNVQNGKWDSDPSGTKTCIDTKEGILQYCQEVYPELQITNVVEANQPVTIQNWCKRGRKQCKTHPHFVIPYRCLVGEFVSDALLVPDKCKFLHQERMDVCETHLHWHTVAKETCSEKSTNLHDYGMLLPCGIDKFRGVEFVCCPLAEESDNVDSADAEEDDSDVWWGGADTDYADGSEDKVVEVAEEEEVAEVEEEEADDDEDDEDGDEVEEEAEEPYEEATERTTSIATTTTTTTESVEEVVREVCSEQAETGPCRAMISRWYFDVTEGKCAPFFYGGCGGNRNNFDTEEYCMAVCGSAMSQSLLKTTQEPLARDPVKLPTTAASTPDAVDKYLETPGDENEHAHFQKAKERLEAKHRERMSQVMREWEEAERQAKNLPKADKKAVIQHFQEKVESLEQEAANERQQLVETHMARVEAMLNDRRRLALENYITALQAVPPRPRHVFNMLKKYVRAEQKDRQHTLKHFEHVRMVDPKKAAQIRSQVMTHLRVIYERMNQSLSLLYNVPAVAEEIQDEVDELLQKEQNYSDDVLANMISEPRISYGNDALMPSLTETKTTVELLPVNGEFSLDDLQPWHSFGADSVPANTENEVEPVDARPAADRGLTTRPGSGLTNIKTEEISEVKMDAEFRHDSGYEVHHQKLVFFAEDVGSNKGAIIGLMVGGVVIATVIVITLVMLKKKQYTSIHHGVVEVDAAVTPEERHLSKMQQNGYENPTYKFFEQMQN

fold change (FC) | Compound
3 | O=C(NCCN1CCCCC1)c1cc(Nc2ccccc2CN2CCCCC2)cc(C(=O)NCCN2CCCCC2)c1

Target: T1, Amyloid-beta precursor protein
Assay: Modulation of human wild-type APP695 expressed in SH-SY5Y cells assessed as increase in ACID level at 3 uM measured after 24 hrs by Western blot analysis relative to amodiaquine
Format: cell-based
Outline: as §1

fold change (FC) | Compound
3.2 to 10 | c1ccc(Nc2cc(CNCCN3CCCCC3)cc(CNCCN3CCCCC3)c2)c(CN2CCCCC2)c1
3.2 to 10 | O=C(NCCN1CCCCC1)c1cc(Nc2ccccc2CN2CCCCC2)cc(C(=O)NCCN2CCCCC2)c1

Target: T1, Amyloid-beta precursor protein
Assay: Modulation of human wild-type APP695 expressed in SH-SY5Y cells assessed as increase in ACID level at 10 uM measured after 24 hrs by Western blot analysis relative to amodiaquine
Format: cell-based
Outline: as §1

fold change (FC) | Compound
10 | c1ccc(Nc2cc(CNCCN3CCCCC3)cc(CNCCN3CCCCC3)c2)c(CN2CCCCC2)c1

Target: T1, Amyloid-beta precursor protein
Assay: Modulation of human wild-type APP695 expressed in SH-SY5Y cells assessed as increase in CTFalpha level at 3 uM measured after 24 hrs by Western blot analysis relative to amodiaquine
Format: cell-based
Outline: as §1

fold change (FC) | Compound
5.6 to 5.75 | c1ccc(Nc2cc(CNCCN3CCCCC3)cc(CNCCN3CCCCC3)c2)c(CN2CCCCC2)c1
5.6 to 5.75 | O=C(NCCN1CCCCC1)c1cc(Nc2ccccc2CN2CCCCC2)cc(C(=O)NCCN2CCCCC2)c1

Tested on: not listed separately
Assay: Cytotoxicity against human SH-SY5Y cells after 72 hrs by MTT assay
Format: cell-based
Outline: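 SH-SY5Y cells grown in DMEM with 10% heat-inactivated FBS, 2 mM L-glutamine, non-essential amino acids and penicillin/streptomycin at 37 °C, 5% CO2. Cells were exposed to compounds at 100, 50, 10, 5, 1, 0.5, 0.1 and 0.05 µM, in under 0.1% DMSO, for 72 h. Growth was read by colorimetric MTT; CC50 taken as the concentration causing 50% cell death.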

Compound | CC50 at 72 h
CN(C)Cc1ccccc1-c1cc(CNCCN2CCCCC2)cc(CNCCN2CCCCC2)c1 | > 100 µM
CN(C)Cc1ccccc1Nc1cc(CNCCN2CCCCC2)cc(CNCCN2CCCCC2)c1 | > 100 µM
c1ccc(Nc2cc(CNCCN3CCCCC3)cc(CNCCN3CCCCC3)c2)c(CN2CCCCC2)c1 | > 100 µM
O=C(NCCN1CCCCC1)c1cc(C(=O)NCCN2CCCCC2)cc(-c2ccccc2CN2CCCCC2)c1 | > 100 µM
CCN(CC)CCCC(C)Nc1ccnc2cc(Cl)ccc12 (centres undefined) [CHLOROQUINE] | 30 µM
O=C(NCCN1CCCCC1)c1cc(Nc2ccccc2CN2CCOCC2)cc(C(=O)NCCN2CCCCC2)c1 | > 100 µM
CN(C)Cc1ccccc1Nc1cc(C(=O)NCCN2CCCCC2)cc(C(=O)NCCN2CCCCC2)c1 | > 100 µM
c1ccc(-c2cc(CNCCN3CCCCC3)cc(CNCCN3CCCCC3)c2)c(CN2CCCCC2)c1 | > 100 µM
Oc1c(CN2CCCC2)cc(Nc2ccnc3cc(Cl)ccc23)cc1CN1CCCC1 | 30 µM
c1ccc(-c2cc(CNCCN3CCCCC3)cc(CNCCN3CCCCC3)c2)c(CN2CCOCC2)c1 | > 100 µM
CCN(CC)Cc1cc(Nc2ccnc3cc(Cl)ccc23)ccc1O [AMODIAQUINE] | 10 µM
O=C(CN1CCCCC1)Nc1cc(CN2CCOCC2)cc(Nc2ccnc3cc(Cl)ccc23)c1 | 10 µM
O=C(NCCN1CCCCC1)c1cc(Nc2ccccc2CN2CCCCC2)cc(C(=O)NCCN2CCCCC2)c1 | > 100 µM

Target: T1, Amyloid-beta precursor protein
Assay: Modulation of human wild-type APP695 expressed in SH-SY5Y cells assessed as inhibition of amyloid beta (1 to 40 residues) production measured after 24 hrs
Format: cell-based
Outline: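 SY5Y-APPwt cells (stable human APP695 clone) were exposed to compound for 24 h. Conditioned medium was spun at 200×g, frozen at −80 °C and assayed by ELISA for Aβ1-40 or Aβ1-42, with samples in duplicate and experiments in triplicate. Values were normalised to untreated control set to 100%. IC50 is the concentration lowering secreted Aβ to 50% of basal; mean of ≥3 independent experiments.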

IC50 | Compound
> 10 µM | CN(C)Cc1ccccc1-c1cc(CNCCN2CCCCC2)cc(CNCCN2CCCCC2)c1
> 10 µM | CN(C)Cc1ccccc1Nc1cc(CNCCN2CCCCC2)cc(CNCCN2CCCCC2)c1
4.6 µM | c1ccc(Nc2cc(CNCCN3CCCCC3)cc(CNCCN3CCCCC3)c2)c(CN2CCCCC2)c1
6.2 µM | O=C(NCCN1CCCCC1)c1cc(C(=O)NCCN2CCCCC2)cc(-c2ccccc2CN2CCCCC2)c1
7 µM | CCN(CC)CCCC(C)Nc1ccnc2cc(Cl)ccc12 (centres undefined) [CHLOROQUINE]
> 10 µM | O=C(NCCN1CCCCC1)c1cc(Nc2ccccc2CN2CCOCC2)cc(C(=O)NCCN2CCCCC2)c1
8.2 µM | CN(C)Cc1ccccc1Nc1cc(C(=O)NCCN2CCCCC2)cc(C(=O)NCCN2CCCCC2)c1
> 10 µM | c1ccc(-c2cc(CNCCN3CCCCC3)cc(CNCCN3CCCCC3)c2)c(CN2CCCCC2)c1
5.1 µM | Oc1c(CN2CCCC2)cc(Nc2ccnc3cc(Cl)ccc23)cc1CN1CCCC1
> 10 µM | c1ccc(-c2cc(CNCCN3CCCCC3)cc(CNCCN3CCCCC3)c2)c(CN2CCOCC2)c1
4 µM | CCN(CC)Cc1cc(Nc2ccnc3cc(Cl)ccc23)ccc1O [AMODIAQUINE]
3.1 µM | O=C(CN1CCCCC1)Nc1cc(CN2CCOCC2)cc(Nc2ccnc3cc(Cl)ccc23)c1
4.1 µM | O=C(NCCN1CCCCC1)c1cc(Nc2ccccc2CN2CCCCC2)cc(C(=O)NCCN2CCCCC2)c1

Target: T1, Amyloid-beta precursor protein
Assay: Modulation of human wild-type APP695 expressed in SH-SY5Y cells assessed as increase in CTFalpha level at 3 uM measured after 24 hrs by Western blot analysis relative to chloroquine
Format: cell-based
Outline: (§2)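 SY5Y stably transfected with human APP695 (pcDNA3.1, G418-selected clone SY5Y-APPwt) was plated 24 h before treatment and exposed to compound for 24 h. Lysates were made in Laemmli buffer with protease inhibitors and sonicated. 20 µg protein/lane was run on 16% Tris-Tricine gel and blotted to PVDF. Blots were probed overnight at 4 °C with APP C-terminal (last 17 aa) rabbit antiserum 1:4000 and developed by chemiluminescence. Band area was quantified with H3 reprobe. Result is the fragment level ratio of compound to chloroquine, both at 3 µM; mean of ≥3 independent experiments.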

fold change (FC) | Compound
2.6 | c1ccc(Nc2cc(CNCCN3CCCCC3)cc(CNCCN3CCCCC3)c2)c(CN2CCCCC2)c1
1.4 | O=C(NCCN1CCCCC1)c1cc(C(=O)NCCN2CCCCC2)cc(-c2ccccc2CN2CCCCC2)c1
1 | CCN(CC)CCCC(C)Nc1ccnc2cc(Cl)ccc12 (centres undefined) [CHLOROQUINE]
1 | CN(C)Cc1ccccc1Nc1cc(C(=O)NCCN2CCCCC2)cc(C(=O)NCCN2CCCCC2)c1
0.5 | Oc1c(CN2CCCC2)cc(Nc2ccnc3cc(Cl)ccc23)cc1CN1CCCC1
0.5 | CCN(CC)Cc1cc(Nc2ccnc3cc(Cl)ccc23)ccc1O [AMODIAQUINE]
0.7 | O=C(CN1CCCCC1)Nc1cc(CN2CCOCC2)cc(Nc2ccnc3cc(Cl)ccc23)c1
2.8 | O=C(NCCN1CCCCC1)c1cc(Nc2ccccc2CN2CCCCC2)cc(C(=O)NCCN2CCCCC2)c1

Target: T1, Amyloid-beta precursor protein
Assay: Modulation of human wild-type APP695 expressed in SH-SY5Y cells assessed as increase in AICD level at 3 uM measured after 24 hrs by Western blot analysis relative to chloroquine
Format: cell-based
Outline: as §2

fold change (FC) | Compound
4 | c1ccc(Nc2cc(CNCCN3CCCCC3)cc(CNCCN3CCCCC3)c2)c(CN2CCCCC2)c1
1.9 | O=C(NCCN1CCCCC1)c1cc(C(=O)NCCN2CCCCC2)cc(-c2ccccc2CN2CCCCC2)c1
1 | CCN(CC)CCCC(C)Nc1ccnc2cc(Cl)ccc12 (centres undefined) [CHLOROQUINE]
3 | CN(C)Cc1ccccc1Nc1cc(C(=O)NCCN2CCCCC2)cc(C(=O)NCCN2CCCCC2)c1
0.6 | Oc1c(CN2CCCC2)cc(Nc2ccnc3cc(Cl)ccc23)cc1CN1CCCC1
0.4 | CCN(CC)Cc1cc(Nc2ccnc3cc(Cl)ccc23)ccc1O [AMODIAQUINE]
0.5 | O=C(CN1CCCCC1)Nc1cc(CN2CCOCC2)cc(Nc2ccnc3cc(Cl)ccc23)c1
2.3 | O=C(NCCN1CCCCC1)c1cc(Nc2ccccc2CN2CCCCC2)cc(C(=O)NCCN2CCCCC2)c1

Target: T1, Amyloid-beta precursor protein
Assay: Modulation of human wild-type APP695 expressed in SH-SY5Y cells assessed as increase in CTFalpha level at 10 uM measured after 24 hrs by Western blot analysis relative to chloroquine
Format: cell-based
Outline: as §1

fold change (FC) | Compound
3 | O=C(NCCN1CCCCC1)c1cc(Nc2ccccc2CN2CCCCC2)cc(C(=O)NCCN2CCCCC2)c1
